Source: PubChem (several laboratories)
WT yeast gro inh – growth inhibition of WT strain, primary screen, mitochondrial fusion inhibitor project, WT and mutant strains, chemical genetic; mitochondrial fusion phenotypic screen; inhibition, % at 10 µM; hit rate 2.1% among 190,000; AID 1362, 2008; in the data active = inhibition above about 58%; tested in S. cerevisiae
14-3-3 Bad inh – inhibitors of 14-3-3 zeta/Bad binding, primary screen, biochemical, TR-FRET, bovine 14-3-3 zeta; inhibition, % at 21.7 µM; 14-3-3 protein zeta/delta (Bos taurus), P63103; TR-FRET 14-3-3zeta/Dy647-pBad peptide displacement, 1 h; AID 781, 2007; hit rate 0.71% among 220,000;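 active = inhibition above about 70%, limit read from the data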;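 note: 0% = full 14-3-3 plus peptide FRET controls and 100% = background without 14-3-3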
Target sequence (P63103 whole entry, looked up): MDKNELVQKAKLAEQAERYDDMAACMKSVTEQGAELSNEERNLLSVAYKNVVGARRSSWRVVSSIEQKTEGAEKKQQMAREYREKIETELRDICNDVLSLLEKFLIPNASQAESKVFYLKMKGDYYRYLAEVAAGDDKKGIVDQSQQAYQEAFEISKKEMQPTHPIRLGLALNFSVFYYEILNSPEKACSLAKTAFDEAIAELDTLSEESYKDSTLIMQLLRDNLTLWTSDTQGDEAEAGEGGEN
NCF1 inh – p47phox/p22phox peptide binding inhibitors, primary screen, biochemical, uHTS, NADPH oxidase regulatory subunit | fluorescence polarization, 2 h | inhibition, % at 24.7 µM | Neutrophil cytosol factor 1 (Homo sapiens), P14598 | hit rate 0.53% among 220,000;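 active = inhibition above about 30%, limit read from the data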;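 note: 0% = p47phox with labelled peptide and 100% = labelled peptide alone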
Target sequence (P14598 whole entry, looked up): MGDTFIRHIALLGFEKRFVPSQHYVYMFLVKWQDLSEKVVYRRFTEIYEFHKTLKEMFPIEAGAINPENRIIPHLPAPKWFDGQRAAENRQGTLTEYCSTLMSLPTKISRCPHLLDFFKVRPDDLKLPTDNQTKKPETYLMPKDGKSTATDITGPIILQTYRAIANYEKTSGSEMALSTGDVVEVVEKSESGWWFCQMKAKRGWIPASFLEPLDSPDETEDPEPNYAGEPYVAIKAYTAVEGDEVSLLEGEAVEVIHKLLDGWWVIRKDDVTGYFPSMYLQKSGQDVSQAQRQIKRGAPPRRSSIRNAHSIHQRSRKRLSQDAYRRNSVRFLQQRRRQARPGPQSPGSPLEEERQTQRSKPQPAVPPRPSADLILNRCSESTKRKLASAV
RBBP9 inhibitor – human RBBP9 inhibitors, primary screen, biochemical, fluorescence polarization, FP-Rh probe, HTS | inhibition, % at 7.94 µM | hit rate 0.2% among 220,000 | recombinant RBBP9;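 active = inhibition above the campaign mean of all tested compounds plus 3 SD, cut at about 14% in these data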;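 note: plate controls were DMSO wells with RBBP9 for no effect and wells lacking RBBP9 protein for full effect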
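Material: RBBP9 protein. Amount: RBBP9 at 2.5 µM in dispensed solution, before mixing. Schedule: 30 min then 45 min, 25 °C. Medium: Tris buffer pH 8.0, NaCl, Pluronic. Measured by: fluorescence polarization. Measure: percent inhibition from mP, scaled between DMSO and no-protein wells. Replication: one well per compound.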
Cl transport mod – KCC2 cotransporter modulators, thallium flux, primary screen, cell-based, HEK293 KCC2, FluoZin-2 fluorescence, MLSMR. hit rate 2.2% among 190,000. KCC2 cells, thallium flux FluoZin-2 fluorescence. Solute carrier family 12 member 5 (Homo sapiens), Q9H2X9. AID 1456, 2008. B-score of Tl+ flux slope (higher = more flux/activation; lower = inhibition) at 10 µM;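 active = thallium flux slope and its plate-corrected score both differing from the plate sample mean at a set confidence after two filtering rounds, in either direction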;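 note: slope of fluorescence scaled to starting intensity during 10 to 20 s after thallium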
ROMK mod – ROMK potassium channel modulators, primary screen, cell-based, thallium flux, MLSMR library. ATP-sensitive inward rectifier potassium channel 1 (Homo sapiens), P48048. Tet-inducible ROMK, thallium flux fluorescence; actives lie on both sides. B-score at 10 µM. hit rate 2% among 130,000;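 active = signal ratio slope over the read window, or its plate-corrected B-score, at least 3 SD from the plate mean, either direction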;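 note: B-score of the F/F0 ratio slope over 7 to 12 s after thallium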
KCC2 secondary – KCC2 modulators in sodium-free buffer, confirmation, cell-based, HEK293 KCC2, thallium flux, secondary assay; hit rate 15% among 3,700; shares compounds with Cl transport mod; normalised thallium flux (F/F0 slope) at 10 µM; FluoZin2 fluorescence; active compounds read high;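 active = thallium flux slope above the same plate's solvent-only control mean plus 3 SD; inconclusive = the two replicate wells disagree; inactive = no significant difference from solvent-only control wells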
KCC2 bumet counter – thallium flux persisting under bumetanide in KCC2 cells, confirmation, counter-screen for KCC2 modulator project, cell-based, HEK293 KCC2, FluoZin2, secondary assay 3. HEK293-KCC2 + bumetanide/ouabain; active compounds read high. normalized thallium flux at 10 µM. hit rate 49% among 3,700. shares compounds with Cl transport mod. AID 1714, 2009;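 active = thallium entry rate above the same plate's blocked-transporter control wells by more than 3 SD; inconclusive = the two repeat wells disagree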;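 note: raw slope of fluorescence over initial fluorescence between 10 and 20 s after thallium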
KCC2 secondary2 – KCC2 modulators without ouabain present, confirmation, cell-based, HEK293 KCC2, thallium flux, FluoZin2, secondary assay 2. thallium flux FluoZin2 fluorescence; actives lie on both sides; F/F0 rise rate, 10–20 s post-thallium. shares compounds with Cl transport mod. hit rate 23% among 3,700. normalized thallium flux at 10 µM;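 active = thallium flux slope more than 3 SD above or below the plate's solvent-only control mean, mostly below; inconclusive = the two repeat wells disagreed; inactive = no significant shift from solvent-only controls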;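 note: raw slope with 0.1% DMSO as baseline and bumetanide as block control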
HEK293 Tl flux – thallium flux modulation in parental HEK cells, confirmation, counter-screen for KCC2 modulator project, cell-based, counterscreen 1. shares compounds with Cl transport mod. HEK293 parental cells, thallium flux FluoZin2, ouabain; baseline-ratio fluorescence slope, 10–20 s after thallium. thallium flux rate (normalised fluorescence) at 10 µM. hit rate 46% among 3,700;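 active = thallium flux rate significantly above the same plate's solvent-only control wells, beyond their mean plus 3 SD; inconclusive = the two replicate wells gave conflicting results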
KCC2 retest ouab – KCC2 inhibitors and activators, ouabain retest, confirmation, HEK-KCC2 cells | raw Tl+ flux slope (below DMSO = inhibition, above = activation) at 10 µM | shares compounds with Cl transport mod | HEK293-KCC2, thallium flux FluoZin2 fluorescence; bidirectional: low = inhibitor, high = activator | hit rate 48% among 3,700;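 active = thallium flux slope beyond 3 SD from same-plate DMSO control mean in most replicates, usually higher, sometimes lower; inconclusive = repeat tests gave conflicting results; inactive = no significant difference from controls in most replicates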;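 note: slope of initial-normalized fluorescence between seconds 10 and 20 after thallium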
HEK counter2 – native HEK Tl+ uptake effects, second counter-screen – HEK cells, counterscreen 2, counter-screen for KCC2 modulator project, confirmation | thallium flux slope at 10 µM | HEK293 parental, thallium flux FluoZin-2 fluorescence slope | shares compounds with Cl transport mod | hit rate 33% among 3,700;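 active = thallium flux slope above the same plate's solvent-control mean plus 3 SD in both duplicate wells; inconclusive = duplicate wells that disagreed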;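 note: run without ouabain in cells lacking the KCC2 cotransporter; slope of fluorescence scaled to its starting value between 10 and 20 s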
The depositor's hits bear a star; u = inconclusive; x = no result shown. Hits are enriched below; roughly 5.8% of the tested compounds scored in any of these assays.

SMILES	WT yeast gro inh	14-3-3 Bad inh	NCF1 inh	RBBP9 inhibitor	Cl transport mod	ROMK mod	KCC2 secondary	KCC2 bumet counter	KCC2 secondary2	HEK293 Tl flux	KCC2 retest ouab	HEK counter2
CN1CCN(C(=S)c2cn(CCOc3ccccc3F)c3ccccc23)CC1	4	-3	-11	-7	-1.1	-1	x	x	x	x	x	x
Cc1ccc(CNS(=O)(=O)c2ccc3oc(C(=O)O)c(C)c3c2)cc1	4	41	1	5	0.21	x	x	x	x	x	x	x
NC(=S)N=Nc1c(O)n(Cc2ccc(F)cc2)c2ccccc12	-37	-6	-13	-9	4.7*	x	u	0.01*	0.033	0.014*	0.029*	0.012*
CCOC(=O)N1CCN(C(=S)NC(=O)c2ccc(F)cc2)CC1	-2	-7	4	-9	4.2*	0.57	0.017	0.011*	0.033	0.013*	0.02	0.016*
Cc1nnc(SCC(=O)NNC(=O)c2ccco2)n1-c1cccc(Cl)c1	15	-2	1	-14	-3.6*	0.058	0.0094	u	0.03	0.008	0.065	u
Cc1cccc(Nc2nnc(SCC(=O)Nc3cccc(S(=O)(=O)N4CCCCC4)c3)s2)c1	10	1	-33	-30	-5.1*	x	0.0072	0.0051	u	u	0.014*	0.0099
CC1(C)CC(NCc2ccccc2)CCO1 (stereo unspecified)	-9	-5	3	-5	0.47	0.18	x	x	x	x	x	x
C/C(Cn1cnc([N+](=O)[O-])n1)=N/NC(=O)COc1c(Cl)cc(Cl)cc1Cl	-6	1	4	-12	-0.11	-0.74	x	x	x	x	x	x
Cc1ccc2nc(NCC(=O)O)nc(-c3ccccc3)c2c1	15	-1	-3	-4	x	x	x	x	x	x	x	x
c1ccc(-c2nc(Sc3ncnc4c3cnn4-c3ccccc3)n[nH]2)cc1	23	-2	-10	-15	-6.7*	x	0.007	0.0049	0.023*	0.0069	u	0.011
N#C/C(=C\c1cccnc1)C(=O)Nc1ccc(C(=O)O)cc1	-14	-3	6	-10	-0.025	2	x	x	x	x	x	x
Cc1ccccc1NC(=S)N/N=C/c1ccc(O)cc1O	x	4	-22	1	-1.1	x	x	x	x	x	x	x
OCCN(CCO)CC(O)COc1ccc(Br)cc1 (stereo unspecified)	x	2	-5	-7	-0.072	-0.18	x	x	x	x	x	x
COc1ccc(CC(=O)NC(C)C2COc3ccccc3O2)cc1OC (stereo unspecified)	-7	-4	13	-7	-0.78	0.17	x	x	x	x	x	x
COc1ccc(N2C(=S)N=C(Nc3cccc(C)c3)C23CCCCC3)cc1	4	-11	-5	-1	4.3*	0.0056	0.01	0.011*	0.031	0.011*	0.025	0.011*
CCOC(=O)C(=NC1CCS(=O)(=O)C1)NNc1ccccc1Cl (stereo unspecified)	x	-2	-8	-2	0.44	x	x	x	x	x	x	x
Cc1cccc(NC(=O)c2cccc(N3C(=O)C4C5CCC(C5)C4C3=O)c2)c1C (stereo unspecified)	-18	-1	1	-4	6.2*	-0.76	0.0075	0.0046	0.029	0.0079	0.019	0.011
O=C(Nc1nc2c(Br)cc(Br)cc2c(=O)s1)C1CCC1	x	-2	-12	-8	9.9*	1.4	0.024*	0.041*	0.034	0.027*	0.044*	0.015*
Cc1onc(-c2ccccc2)c1C(=O)NNC(=S)NC(=O)c1ccc(Cl)cc1Cl	-23	-4	-4	-7	16*	x	u	0.044*	0.055*	0.039*	0.045*	0.042*
Cc1nc(NC(=O)c2cccc(Cl)c2)sc1C(=O)N1CCCCC1	2	3	-6	-3	-1.3	0.017	x	x	x	x	x	x
COc1ccc(OC)c2sc(NNC(=O)COc3ccccc3)nc12	2	-13	2	1	3.4*	0.2	0.0074	0.012*	0.031	0.011*	u	0.013*
CC(C)=C(C#N)c1nc2ccccc2s1	-6	8	-7	-14	0.63	x	x	x	x	x	x	x
COCCn1c(-c2ccc(Cl)cc2Cl)nc2c(c(=O)c3ccccc3n2C)c1=O	2	3	-8	-4	-3.4*	-0.0092	0.006	0.0047	0.024*	u	0.013*	0.0096
C=CCNC(=O)CC(=O)N/N=C/c1cccs1	-13	-20	-8	-2	-0.53	-0.36	x	x	x	x	x	x
C#CCSc1cc(C(F)(F)F)nc(-c2ccccn2)n1	25	-6	-11	-2	-0.17	0.55	x	x	x	x	x	x
Cn1c(=O)cc(Cl)[nH]c1=O	2	11	5	-13	-0.51	-0.1	x	x	x	x	x	x
O=C(N/N=C\c1cn(-c2ccccc2)nc1-c1ccccc1)c1ccc(Br)o1	0	7	-20	-14	3.9*	x	0.0095	0.012*	0.035	0.013*	0.022	u
